Compounds with a hit are over-represented: about 1.6% of the library has one in this group of screens.
procasp3 activ: procaspase-3 (human) activation; actives 0.11% (n = 330,000); P42574; activation, % at 8.5 µM; recombinant procaspase-3 D3A, Ac-DEVD-pNA absorbance 405 nm;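 active means activation above the mean of all tested compounds plus 3 SD, cut at about 21% in these data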;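 further: 0% = DMSO alone and 100% = DMSO wells spiked with extra 5 µM PC-3 D3A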
Target sequence (P42574 whole entry D9A/D28A/D175A): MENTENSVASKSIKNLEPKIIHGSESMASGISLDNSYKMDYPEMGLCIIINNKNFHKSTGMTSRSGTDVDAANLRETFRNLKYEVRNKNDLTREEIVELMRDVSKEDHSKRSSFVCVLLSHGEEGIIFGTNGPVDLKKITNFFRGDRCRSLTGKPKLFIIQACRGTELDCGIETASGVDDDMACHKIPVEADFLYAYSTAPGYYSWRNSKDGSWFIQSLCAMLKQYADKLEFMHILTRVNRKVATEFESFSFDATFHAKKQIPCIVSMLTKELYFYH
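Assay system – Procaspase-3 D3A mutant · Benchmarks – DMSO low control, extra-enzyme high control · Technique – 405 nm absorbance of p-nitroaniline, reads at 0 and 120 min · Doses – 8.5 µM nominal · Measure – % activation between DMSO and enzyme-spiked controls · Also added – Ac-DEVD-pNA chromogenic peptide substrate · Schedule – 1 h compound preincubation, 2 h substrate hydrolysis at 25 °C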
PLC-gamma1 inh: blocks human PLC-gamma1 enzyme activity; purified PLC-gamma1, fluorogenic substrate, fluorescence; inhibition, % at 12.2 µM; actives 0.84% (n = 370,000); AID 720700
PLCb3 inh: blocks human PLC-beta3 enzyme activity; Purified PLC-beta3, fluorogenic substrate, fluorescence; inhibition, % at 12.2 µM; actives 0.18% (n = 370,000); Q01970; in the data active means inhibition above about 11%;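 further: 0% = median of compound wells on plate and 100% = full blocker control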
procasp7 counter: activates human procaspase-7, counter-screen for procaspase-3 activators | P55210 | recombinant procaspase-7, Ac-DEVD-pNA absorbance 405 nm; D23A/D198A/D206A triple mutant, cannot self-cleave; scale: DMSO 0, 5 µM enzyme 100 | activation, % at 8.5 µM | actives 0.093% (n = 330,000);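 active means percent activation above the screen-wide mean plus 3 SD, cut at about 25% in these data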
Target sequence (P55210 whole entry D23A/D198A/D206A): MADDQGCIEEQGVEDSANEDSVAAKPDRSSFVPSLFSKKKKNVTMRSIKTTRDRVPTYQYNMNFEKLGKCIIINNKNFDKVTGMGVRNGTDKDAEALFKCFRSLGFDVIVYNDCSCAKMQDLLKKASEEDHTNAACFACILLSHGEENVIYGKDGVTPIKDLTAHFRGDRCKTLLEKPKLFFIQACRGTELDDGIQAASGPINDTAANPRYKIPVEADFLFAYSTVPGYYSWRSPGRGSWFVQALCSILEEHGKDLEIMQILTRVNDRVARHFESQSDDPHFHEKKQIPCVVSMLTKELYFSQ
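buffer or medium = Zinc-free HEPES/NaCl buffer, pH 7.4 | material = Procaspase-7 triple mutant (PC-7 D3A) | input = 2 µM procaspase-7 mutant as dispensed | signal = Epi-absorbance of released pNA at 405 nm, two timepoints | timing = 1 h preincubation, 2 h reaction | replicates = singlicate compound testing | evaluation = % activation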
HGIII-sPLA2 inh: Inhibits HGIII-sPLA2 liposome hydrolysis, primary screen; Q9NZ20; QFRET BODIPY PC-A2 liposome hydrolysis, fluorescence; inhibition, % at 12.2 µM; actives 0.56% (n = 370,000);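 active means inhibition above mean plus 3 SD of compounds lying within the high and low control bounds, cut at about 19% in these data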;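 further: 0% = median of test compound wells and 100% = no enzyme DMSO wells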
PLCgamma1 ctr: inhibits human PLC-gamma1 in PLC-beta3 counter-screen | shares compounds with PLC-gamma1 inh | purified PLC-gamma1, fluorogenic substrate, fluorescence | inhibition, % at 12.3 µM | actives 3.1% (n = 3,300) | AID 743258
PLCbeta3 conf: human PLC-beta3 inhibition, confirmation; inhibition, % at 12.3 µM; purified PLC-beta3, fluorogenic substrate fluorescence; shares compounds with PLC-gamma1 inh; actives 1% (n = 3,300); AID 743261; in the data active means inhibition above about 11%
* marks the source's active call; other numbers are inactive results. Unless noted, no stated cut-off is given here; in the data, active means inhibition above about 9.5%; inactive means the rest.

What do the screens show for `COc1ccc(CC(=O)Oc2ccc(C)cc2Br)cc1OC`?
procasp3 activ: -3.1; PLC-gamma1 inh: -1.5; PLCb3 inh: -6.5; procasp7 counter: 3.2; HGIII-sPLA2 inh: -2.9

What do the screens show for `COC(=O)[C@@H](NC(=O)Nc1ccc2c(c1)OCCO2)C(C)C`?
procasp3 activ: 5.2; PLC-gamma1 inh: 10.0*; PLCb3 inh: 2.2; procasp7 counter: -4.2; HGIII-sPLA2 inh: 0.1; PLCgamma1 ctr: 0.2; PLCbeta3 conf: 0.2

Results for Clc1ccc(Cn2ccc(-c3ccc4c(c3)OCO4)n2)cc1Cl ?
procasp3 activ: 1.6; PLC-gamma1 inh: 18.7*; PLCb3 inh: 12.4*; procasp7 counter: 7.2; HGIII-sPLA2 inh: -20.4; PLCgamma1 ctr: 7.3; PLCbeta3 conf: 8.7

What do the screens show for `COc1ccc(C(=O)Nc2ccccc2C(=O)NC2CC2)c(OC)c1OC`?
PLC-gamma1 inh: 1.9; PLCb3 inh: 1.4; HGIII-sPLA2 inh: 7.1

How did O=[N+]([O-])c1cc([N+](=O)[O-])c(Oc2cc(F)cc(F)c2)cc1NN1CCCCC1 do in these assays?
procasp3 activ: 1.9; PLC-gamma1 inh: 0.3; PLCb3 inh: 3.6; procasp7 counter: 0.2; HGIII-sPLA2 inh: 0.0

How did COC(=O)CNC(=O)C(NC(=O)OCc1ccccc1)C(C)C (stereo unspecified) do in these assays?
procasp3 activ: 3.2; PLC-gamma1 inh: -1.0; PLCb3 inh: 1.2; procasp7 counter: 6.4; HGIII-sPLA2 inh: 5.7

How did Cc1ccc(NC(=O)C2CCCN(S(=O)(=O)c3ccc4c(c3)oc(=O)n4C)C2)nc1 (stereo unspecified) do in these assays?
procasp3 activ: 0.7; PLC-gamma1 inh: 9.8*; PLCb3 inh: 4.6; procasp7 counter: 2.5; HGIII-sPLA2 inh: -1.6; PLCgamma1 ctr: -4.6; PLCbeta3 conf: -1.6

Results for CN(Cc1ccccc1)C(=O)c1ccc(NC(=O)Cc2ccc(NC(=O)C3CCN(C(=O)C4CCCC4)CC3)cc2)cc1 ?
PLC-gamma1 inh: 10.0*; PLCb3 inh: 5.3; HGIII-sPLA2 inh: -42.7; PLCgamma1 ctr: -3.8; PLCbeta3 conf: 3.0

Results for Cn1ccc(C(=O)N/N=C/c2cccnc2)n1 ?
procasp3 activ: 5.5; PLC-gamma1 inh: 7.4; PLCb3 inh: -3.8; procasp7 counter: -5.4; HGIII-sPLA2 inh: 5.6

How did COc1ccc(-c2csc(N(CC3CCCO3)C(=O)c3ccc(C)cc3)n2)cc1 (stereo unspecified) do in these assays?
procasp3 activ: 1.4; PLC-gamma1 inh: 14.4*; PLCb3 inh: 4.6; procasp7 counter: 14.1; HGIII-sPLA2 inh: 1.9; PLCgamma1 ctr: -4.4; PLCbeta3 conf: -6.8

How did CC(C)CNC(=O)C1(C)CCCN1Cc1ccc(OC(F)(F)F)cc1 (stereo unspecified) do in these assays?
PLC-gamma1 inh: -2.5; PLCb3 inh: 1.7; HGIII-sPLA2 inh: 9.1

What do the screens show for `CCOC(=O)c1c(NC(=O)CN2CCN(S(=O)(=O)c3cc(Cl)ccc3Cl)CC2)sc(C(=O)N(C)C)c1C`?
PLC-gamma1 inh: 4.0; PLCb3 inh: -11.2; HGIII-sPLA2 inh: -12.4

What do the screens show for `COC(=O)c1sc(N)c(C(=O)OC)c1CSc1nnnn1C`?
procasp3 activ: -1.0; PLC-gamma1 inh: 9.9*; PLCb3 inh: -0.2; procasp7 counter: 11.0; HGIII-sPLA2 inh: 5.0; PLCgamma1 ctr: -2.7; PLCbeta3 conf: 1.8

Results for Cc1ccc(-c2csc(N(CC3CCCO3)C(=O)c3ccco3)n2)cc1 (stereo unspecified) ?
procasp3 activ: 0.4; PLC-gamma1 inh: 11.3*; PLCb3 inh: 3.9; procasp7 counter: 1.9; HGIII-sPLA2 inh: 12.9; PLCgamma1 ctr: -12.1; PLCbeta3 conf: -6.4

How did Cc1nn(-c2ccccc2)c(OC(=O)c2cccs2)c1S(=O)(=O)c1ccc([N+](=O)[O-])cc1 do in these assays?
procasp3 activ: 2.2; PLC-gamma1 inh: 14.5*; PLCb3 inh: 19.5*; procasp7 counter: -0.4; HGIII-sPLA2 inh: -9.4; PLCgamma1 ctr: 4.1; PLCbeta3 conf: 4.6

What do the screens show for `CCn1c(CNC(=O)COc2ccc(C(C)C)cc2)nnc1SCC(=O)Nc1cc(F)ccc1C`?
procasp3 activ: -0.3; PLC-gamma1 inh: 10.3*; PLCb3 inh: 8.0; procasp7 counter: 6.5; HGIII-sPLA2 inh: -38.6; PLCgamma1 ctr: -1.3; PLCbeta3 conf: -1.8

Results for COc1nc(N(C)S(=O)(=O)c2ccc(C)cc2)nc(C)c1Br ?
procasp3 activ: 0.4; PLC-gamma1 inh: -0.1; PLCb3 inh: -1.2; procasp7 counter: -0.1; HGIII-sPLA2 inh: 1.9

How did CC(C)NC(=S)N/N=C/c1cccs1 do in these assays?
procasp3 activ: 1.8; PLC-gamma1 inh: 11.0*; PLCb3 inh: 6.0; procasp7 counter: 3.2; HGIII-sPLA2 inh: 16.0; PLCgamma1 ctr: 2.7; PLCbeta3 conf: 1.5

Results for CC(=O)Nc1ccc(S(=O)(=O)N2CCN=C2SCc2ccc([N+](=O)[O-])cc2)cc1 ?
procasp3 activ: 2.9; PLC-gamma1 inh: -0.3; PLCb3 inh: -8.5; procasp7 counter: 1.5; HGIII-sPLA2 inh: -11.5

What do the screens show for `O=C(NCc1ccccc1)[C@H]1CCCN1C(=O)[C@H]1CCCN1C(=O)c1cccs1`?
PLC-gamma1 inh: -0.1; PLCb3 inh: 1.7; HGIII-sPLA2 inh: 17.4

Results for CN(C)CCN1CCN(C(c2cc3ccccc3o2)c2nnnn2C(C)(C)C)CC1 (stereo unspecified) ?
PLC-gamma1 inh: -1.9; PLCb3 inh: -3.3; HGIII-sPLA2 inh: -4.5

Results for CC(=O)N1CCSc2ccc(S(=O)(=O)NCCc3ccc(C)cc3)cc21 ?
procasp3 activ: 3.9; PLC-gamma1 inh: 1.2; PLCb3 inh: -11.8; procasp7 counter: -10.3; HGIII-sPLA2 inh: -7.4

Results for O=C1C=C(N2CCOCC2)c2ccccc2C1=O ?
procasp3 activ: 4.6; PLC-gamma1 inh: -10.5; PLCb3 inh: -24.3; procasp7 counter: 2.9; HGIII-sPLA2 inh: -2.4

Results for O=C(NCc1cccs1)c1ccc([N+](=O)[O-])cc1 ?
procasp3 activ: -9.5; PLC-gamma1 inh: 10.0*; PLCb3 inh: 12.2*; procasp7 counter: -4.3; HGIII-sPLA2 inh: 11.0; PLCgamma1 ctr: -9.2; PLCbeta3 conf: -5.9

What do the screens show for `CN1CCN(CCCNC(=O)CCN2C(=O)COc3ccccc32)CC1`?
procasp3 activ: -6.3; PLC-gamma1 inh: 0.0; PLCb3 inh: -7.8; procasp7 counter: 8.8; HGIII-sPLA2 inh: 5.8

Results for C(=N\N1CCN(c2ccccn2)CC1)/c1ccccn1 ?
procasp3 activ: 1.9; PLC-gamma1 inh: 9.7*; PLCb3 inh: 2.9; procasp7 counter: -3.1; HGIII-sPLA2 inh: -0.5; PLCgamma1 ctr: -1.9; PLCbeta3 conf: 0.9

Screening data as filed in PubChem BioAssay.
